From BindingDB's records for doi:10.1016/j.bmcl.2011.06.023 (Merck Research Laboratories, 2011)
Where “and” joins values, the source holds several entries; their conditions need not be identical. Equal values may be shown once.

Biological target: Smoothened (Mus musculus) (UniProt P56726)
Assay: Antagonist activity at smoothened expressed in mouse Shh Light2 cells assessed as inhibition of purmorphamine- induced Gli-dependent luciferase gene expression

Chain of Smoothened (Mus musculus) (P56726 whole entry, looked up): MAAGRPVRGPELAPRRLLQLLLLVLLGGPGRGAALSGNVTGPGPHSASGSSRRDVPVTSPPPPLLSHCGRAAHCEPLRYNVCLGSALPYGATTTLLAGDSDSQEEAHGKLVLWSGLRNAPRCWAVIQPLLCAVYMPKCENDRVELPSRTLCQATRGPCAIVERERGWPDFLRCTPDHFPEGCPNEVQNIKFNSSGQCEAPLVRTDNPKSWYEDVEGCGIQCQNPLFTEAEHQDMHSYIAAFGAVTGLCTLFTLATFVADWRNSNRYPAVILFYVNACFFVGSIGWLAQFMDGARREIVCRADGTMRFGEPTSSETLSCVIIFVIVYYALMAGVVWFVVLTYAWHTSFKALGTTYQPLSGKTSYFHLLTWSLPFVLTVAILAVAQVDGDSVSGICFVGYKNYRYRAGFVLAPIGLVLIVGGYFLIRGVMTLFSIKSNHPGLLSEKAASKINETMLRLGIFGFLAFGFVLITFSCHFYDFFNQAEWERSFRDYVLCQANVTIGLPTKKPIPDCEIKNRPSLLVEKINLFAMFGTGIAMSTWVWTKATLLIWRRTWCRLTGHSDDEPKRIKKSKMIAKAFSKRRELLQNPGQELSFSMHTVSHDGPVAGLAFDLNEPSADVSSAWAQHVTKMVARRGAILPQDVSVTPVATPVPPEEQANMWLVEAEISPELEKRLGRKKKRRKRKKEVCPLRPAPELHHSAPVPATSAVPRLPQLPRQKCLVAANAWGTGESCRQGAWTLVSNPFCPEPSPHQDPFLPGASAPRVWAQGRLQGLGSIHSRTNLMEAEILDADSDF

| Structure (SMILES) | IC50 |
| --- | --- |
| O=C(Nc1cccnc1-c1ccccc1)N1CCn2c(c(O)n([C@H]3C[C@@H]3c3ccccc3)c2=O)C1 | 28 nM |
| O=C(Nc1cccnc1-c1ccsc1)N1CCn2c(c(O)n([C@H]3C[C@@H]3c3ccccc3)c2=O)C1 | 89 nM |
| O=C(Nc1cccc(Cl)c1Cl)N1CCn2c(c(O)n([C@H]3C[C@@H]3c3ccccc3)c2=O)C1 | 270 nM and 430 nM |
| O=C(Nc1ccccc1-c1ccccc1)N1CCn2c(c(O)n([C@H]3C[C@@H]3c3ccccc3)c2=O)C1 | 100 nM and 42 nM and 140 nM |
| CS(=O)(=O)c1cc(Cl)c(NC(=O)N2CCn3c(c(O)n([C@H]4C[C@@H]4c4ccccc4)c3=O)C2)c(Cl)c1 | 41 nM |
| O=C(Nc1ccnn1-c1cccc(Cl)c1)N1CCn2c(c(O)n([C@H]3C[C@@H]3c3ccccc3)c2=O)C1 | 8 nM |
| O=C(Nc1ccnn1-c1cccc(F)c1)N1CCn2c(c(O)n([C@H]3C[C@@H]3c3ccccc3)c2=O)C1 | 6 nM |
| C[C@]12CN(C(=O)Nc3ccccc3-c3ccccc3)CCN1C(=O)N([C@H]1C[C@@H]1c1ccccc1)C2=O | 1400 nM |
| C[C@@]12CN(C(=O)Nc3ccccc3-c3ccccc3)CCN1C(=O)N([C@H]1C[C@@H]1c1ccccc1)C2=O | 23 nM |
| C[C@@]12CN(C(=O)Nc3ccnn3-c3ccccc3)CCN1C(=O)N([C@H]1C[C@@H]1c1ccccc1)C2=O | 17 nM |
| O=C(Nc1cccc(Cl)c1Cl)N1CCn2c(c(O)n([C@@H]3C[C@H]3c3ccccc3)c2=O)C1 | 880 nM and 1400 nM |

Biological target: Smoothened homolog (Homo sapiens, UniProt Q99835)
Sequence (Q99835 whole entry): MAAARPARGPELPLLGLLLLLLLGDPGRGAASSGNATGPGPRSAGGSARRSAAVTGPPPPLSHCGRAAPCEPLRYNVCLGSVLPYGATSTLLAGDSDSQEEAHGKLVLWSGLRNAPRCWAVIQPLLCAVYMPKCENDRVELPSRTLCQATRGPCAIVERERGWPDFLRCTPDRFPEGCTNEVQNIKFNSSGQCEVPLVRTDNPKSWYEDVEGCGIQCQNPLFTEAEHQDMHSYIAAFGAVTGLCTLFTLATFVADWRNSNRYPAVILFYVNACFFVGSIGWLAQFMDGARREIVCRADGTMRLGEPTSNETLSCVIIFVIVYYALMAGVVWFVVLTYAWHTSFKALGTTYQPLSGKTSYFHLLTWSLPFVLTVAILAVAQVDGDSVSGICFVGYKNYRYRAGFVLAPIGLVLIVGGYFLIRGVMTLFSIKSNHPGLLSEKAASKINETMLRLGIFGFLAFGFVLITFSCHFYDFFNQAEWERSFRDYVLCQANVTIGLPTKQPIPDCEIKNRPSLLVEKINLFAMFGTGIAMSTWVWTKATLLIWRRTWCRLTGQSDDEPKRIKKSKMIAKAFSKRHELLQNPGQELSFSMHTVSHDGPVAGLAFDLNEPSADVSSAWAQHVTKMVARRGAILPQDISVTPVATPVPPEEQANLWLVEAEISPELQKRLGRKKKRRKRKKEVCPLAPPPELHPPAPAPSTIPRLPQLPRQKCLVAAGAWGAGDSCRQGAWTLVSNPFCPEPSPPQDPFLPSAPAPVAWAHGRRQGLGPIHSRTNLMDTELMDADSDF
Assay: Displacement of BODIPY-cyclopamine from human Smo expressed in HEK293 cells in presence of 2% fetal calf serum
Method in brief: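 Competition binding: displacement of fluorescently labeled bodipy-cyclopamine from recombinant human Smo expressed in HEK-293 cells. Run in 2% fetal calf serum and, separately, in 20% normal human serum. IC50 values are means of at least five experiments.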

| Structure (SMILES) | IC50 |
| --- | --- |
| O=C(Nc1ccccc1-c1ccccc1)N1CCn2c(c(O)n([C@H]3C[C@@H]3c3ccccc3)c2=O)C1 | 48 nM and 21 nM |
